How the values were obtained:
Rattus norvegicus [1] = assay: Evaluated for the effects on the gastric emptying rates of phenol red semisolid meal through the stomach in rats, at a dose of 2.0 mg/Kg administered perorally.; assay type: functional
Outline: (§1)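 Mice or rats fasted 18 h. Compound suspended in 0.5% tragacanth given orally 60 min before a gavaged meal of 0.05% phenol red in 1.5% aqueous methylcellulose (0.2 mL/mouse, 1.5 mL/rat). Animals killed 15 min later; phenol red left in stomach measured (Scarpignato method). Emptying expressed as % enhancement over tragacanth-control mean; Duncan's multiple range test.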

Rattus norvegicus [2] = assay: Evaluated for the effects on the gastric emptying rates of phenol red semisolid meal through the stomach in rats, at a dose of 0.5 mg/kg administered perorally; assay type: functional; details: route oral; outline: as §1
Rattus norvegicus [3] = assay: Evaluated for the effects on the gastric emptying rates of resin pellets solid meal through the stomach in rats, at a dose of 5.0 mg/kg administered perorally; assay type: functional; details: route oral
Outline: (§2)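 Rats fasted 18 h. Compound suspended in 0.5% tragacanth given orally 30 min before 40 resin pellets (Amberlite IRA-93, 1-mm) are delivered into the stomach by tube. Animals killed 1 h later and pellets remaining in the stomach counted (Jacoby method). Result given as % enhancement over tragacanth-control mean; Duncan's multiple range test.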

Rattus norvegicus [4] = assay: Evaluated for the effects on the gastric emptying rates of phenol red semisolid meal through the stomach in rats, at a dose of 2.0 mg/kg administered perorally; assay type: functional; details: route oral; outline: as §1
Mus musculus [5] = assay: Evaluated for the effects on the gastric emptying rates of phenol red semisolid meal through the stomach in mouse, at a dose of 0.5 mg/kg administered perorally; assay type: functional; details: route oral; outline: as §1
Rattus norvegicus [6] = assay: Evaluated for the effects on the gastric emptying rates of resin pellets solid meal through the stomach in rats, at a dose of 2.0 mg/kg administered perorally; assay type: functional; details: route oral; outline: as §2
Mus musculus [7] = assay: Evaluated for the effects on the gastric emptying rates of phenol red semisolid meal through the stomach in mouse, at a dose of 5 mg/kg administered perorally; assay type: functional; details: route oral; outline: as §1
Rattus norvegicus [8] = assay: Evaluated for the effects on the gastric emptying rates of phenol red semisolid meal through the stomach in rats, at a dose of 5.0 mg/kg administered perorally; assay type: functional; details: route oral; outline: as §1
Mus musculus [9] = assay: Evaluated for the effects on the gastric emptying rates of phenol red semisolid meal through the stomach in mouse, at a dose of 2 mg/kg administered perorally; assay type: functional; details: route oral; outline: as §1
Rattus norvegicus [10] = assay: Evaluated for the effects on the gastric emptying rates of phenol red semisolid meal through the stomach in rats, at a dose of 10.0 mg/kg administered perorally; assay type: functional; details: route oral; outline: as §1
[11] = target: D(2) dopamine receptor (Canis lupus familiaris) (UniProt Q9GJU1); assay: Evaluated for the dopamine D2 receptor antagonistic activity (antagonism of the apomorphine-induced emesis in dogs) at a dose of 3.0 mg/kg administered perorally (po).; assay type: functional, organism-based; design: dose 3 mg/kg
Outline: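 Male beagle dogs (10-16 kg), groups of three to six, pretreated with test compound; 2 h later apomorphine hydrochloride 0.3 mg/kg s.c.; emetic episodes counted over 1 h. Modified Janssen method.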

Mus musculus [12] = assay: Evaluated for the effects on the gastric emptying rates of phenol red semisolid meal through the stomach in mouse, at a dose of 1 mg/kg administered perorally; assay type: functional; details: route oral; outline: as §1
Mus musculus [13] = assay: Evaluated for the effects on the gastric emptying rates of phenol red semisolid meal through the stomach in mouse, at a dose of 2 mg/kg administered perorally (po); (p<0.01); assay type: functional; outline: as §1
Rattus norvegicus [14] = assay: Evaluated for the effects on the gastric emptying rates of phenol red semisolid meal through the stomach in rats, at a dose of 10.0 mg/Kg administered perorally; assay type: functional; outline: as §1
Rattus norvegicus [15] = assay: Evaluated for the effects on the gastric emptying rates of phenol red semisolid meal through the stomach in rats, at a dose of 5.0 mg/Kg administered perorally; assay type: functional; outline: as §1
Rattus norvegicus [16] = assay: Evaluated for the effects on the gastric emptying rates of resin pellets solid meal through the stomach in rats, at a dose of 10 mg/Kg administered perorally; assay type: functional; outline: as §2
Mus musculus [17] = assay: Evaluated for the effects on the gastric emptying rates of phenol red semisolid meal through the stomach in mouse, at a dose of 0.5 mg/Kg administered perorally; assay type: functional; outline: as §1
Rattus norvegicus [18] = assay: Evaluated for the effects on the gastric emptying rates of resin pellets solid meal through the stomach in rats, at a dose of 2.0 mg/Kg administered perorally; assay type: functional; outline: as §2
Mus musculus [19] = assay: Evaluated for the effects on the gastric emptying rates of phenol red semisolid meal through the stomach in mouse, at a dose of 1 mg/Kg administered perorally; assay type: functional; outline: as §1
Mus musculus [20] = assay: Evaluated for the effects on the gastric emptying rates of phenol red semisolid meal through the stomach in mouse, at a dose of 5 mg/Kg administered perorally; assay type: functional; outline: as §1
Mus musculus [21] = assay: Evaluated for the effects on the gastric emptying rates of phenol red semisolid meal through the stomach in mouse, at a dose of 2 mg/Kg administered perorally; assay type: functional; outline: as §1
Rattus norvegicus [22] = assay: Evaluated for the effects on the gastric emptying rates of phenol red semisolid meal through the stomach in rats, at a dose of 0.5 mg/Kg administered perorally; assay type: functional; outline: as §1
Rattus norvegicus [23] = assay: Evaluated for the effects on the gastric emptying rates of resin pellets solid meal through the stomach in rats, at a dose of 5.0 mg/Kg administered perorally; assay type: functional; outline: as §2
Rattus norvegicus [24] = assay: Evaluated for the effects on the gastric emptying rates of resin pellets solid meal through the stomach in rats, at a dose of 10 mg/kg administered perorally; assay type: functional; details: route oral; outline: as §2
[25] = target: D(2) dopamine receptor (Canis lupus familiaris) (UniProt Q9GJU1); details: 3.0 mg/kg
[26] = system: dopamine D2 receptor (Canis familiaris); assay: Evaluated for the dopamine D2 receptor antagonistic activity (antagonism of apomorphine-induced emesis in dogs) at a dose of 3.0 mg/kg administered perorally; details: Canis lupus familiaris

D(2) dopamine receptor (Canis lupus familiaris), sequence (Q9GJU1 whole entry): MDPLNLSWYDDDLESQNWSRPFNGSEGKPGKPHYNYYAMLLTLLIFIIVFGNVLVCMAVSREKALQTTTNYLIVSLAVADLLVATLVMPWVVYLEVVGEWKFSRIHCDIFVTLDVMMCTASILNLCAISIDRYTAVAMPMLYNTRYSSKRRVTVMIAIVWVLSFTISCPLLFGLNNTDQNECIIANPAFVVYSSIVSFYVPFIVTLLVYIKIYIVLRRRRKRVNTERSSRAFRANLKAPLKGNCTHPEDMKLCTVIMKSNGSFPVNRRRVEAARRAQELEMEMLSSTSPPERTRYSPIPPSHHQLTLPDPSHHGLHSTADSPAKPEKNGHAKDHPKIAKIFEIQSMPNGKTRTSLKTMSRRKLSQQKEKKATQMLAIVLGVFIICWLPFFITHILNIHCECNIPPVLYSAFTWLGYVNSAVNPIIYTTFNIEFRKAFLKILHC

SMILES: NS(=O)(=O)c1ccc(Cl)c(C(=O)NCC2CN(Cc3ccccc3)CCO2)c1 (stereo not drawn)
- GE (Rattus norvegicus [1]): 18%

SMILES: COc1cc(N)c(Cl)cc1C(=O)NCC1CN(Cc2ccccc2)CCO1.Cl (stereo not drawn)
- GE (Rattus norvegicus [1]): 39%

SMILES: COc1cc(N(C)C)c(Cl)cc1C(=O)NCC1CN(Cc2ccccc2)CCO1.O=C(O)/C=C/C(=O)O (stereo not drawn)
- GE (Rattus norvegicus [2]): 27%
- GE (Rattus norvegicus [3]): 5%
- GE (Rattus norvegicus [4]): 52%
- GE (Mus musculus [5]): 7%
- GE (Rattus norvegicus [6]): 15%
- GE (Mus musculus [7]): 43%
- GE (Rattus norvegicus [8]): 47%
- GE (Mus musculus [9]): 43%
- GE (Rattus norvegicus [10]): 49%
- inhibition [11]: 0%
- GE (Mus musculus [12]): 33%

SMILES: CN(C)c1cc(O)c(C(=O)NCC2CN(Cc3ccccc3)CCO2)cc1Cl.O=C(O)C(=O)O (stereo not drawn)
- GE (Rattus norvegicus [1]): 27%

SMILES: COc1ccc(Cl)cc1C(=O)NCC1CN(Cc2ccccc2)CCO1.Cl (stereo not drawn)
- GE (Rattus norvegicus [1]): 19%

SMILES: CNc1cc(OC)c(C(=O)NCC2CN(Cc3ccccc3)CCO2)cc1Cl.O=C(O)/C=C/C(=O)O (stereo not drawn)
- GE (Rattus norvegicus [1]): 14%

SMILES: O=C(NCC1CN(Cc2ccccc2)CCO1)c1ccc2c(c1)OCO2.O=C(O)/C=C/C(=O)O (stereo not drawn)
- GE (Rattus norvegicus [1]): 34%

SMILES: Nc1cc(O)c(C(=O)NCC2CN(Cc3ccccc3)CCO2)cc1Cl.O (stereo not drawn)
- GE (Rattus norvegicus [1]): 36%

SMILES: COc1cc(N)c(Cl)cc1C(=O)NCCCC1CN(Cc2ccccc2)CCO1.O=C(O)C(=O)O (stereo not drawn)
- GE (Rattus norvegicus [1]): 23%

SMILES: COc1cc(Cl)c(N)cc1C(=O)NCC1CN(Cc2ccccc2)CCO1 (stereo not drawn)
- GE (Rattus norvegicus [1]): 10%

SMILES: COc1cc(N)c(Cl)cc1C(=O)NCCC1CN(Cc2ccccc2)CCO1.O=C(O)/C=C/C(=O)O (stereo not drawn)
- GE (Rattus norvegicus [1]): 35%

SMILES: COc1cc(NC(C)=O)ccc1C(=O)NCC1CN(Cc2ccccc2)CCO1.O (stereo not drawn)
- GE (Rattus norvegicus [1]): 24%

SMILES: CCOc1cc(N)c(Cl)cc1C(=O)NCC1CN(Cc2ccccc2)CCO1.O (stereo not drawn)
- GE (Rattus norvegicus [2]): 34%
- GE (Rattus norvegicus [3]): 76%
- GE (Rattus norvegicus [4]): 54%
- GE (Mus musculus [5]): 35%
- GE (Rattus norvegicus [6]): 58%
- GE (Mus musculus [7]): 38%
- GE (Rattus norvegicus [8]): 56%
- GE (Mus musculus [13]): 52%
- GE (Rattus norvegicus [10]): 49%
- inhibition [11]: 5%
- GE (Mus musculus [12]): 23%

SMILES: CCOc1cc(N)c(Cl)cc1C(=O)NCCC1CN(Cc2ccccc2)CCO1 (stereo not drawn)
- GE (Rattus norvegicus [1]): 45%

SMILES: O=C(NCC1CN(Cc2ccccc2)CCO1)c1cccc2c1OCO2.O=C(O)/C=C/C(=O)O (stereo not drawn)
- GE (Rattus norvegicus [1]): 30%

SMILES: COc1cc(N)c(Cl)cc1C(=O)OCC1CN(Cc2ccccc2)CCO1 (stereo not drawn)
- GE (Rattus norvegicus [1]): 17%

SMILES: COc1cc(N)c(Cl)cc1C(=O)N(C)CC1CN(Cc2ccccc2)CCO1.O=C(O)/C=C/C(=O)O (stereo not drawn)
- GE (Rattus norvegicus [1]): 15%

SMILES: COc1cc(N)ccc1C(=O)NCC1CN(Cc2ccccc2)CCO1 (stereo not drawn)
- GE (Rattus norvegicus [1]): 11%

SMILES: COc1cc(Cl)ccc1C(=O)NCC1CN(Cc2ccccc2)CCO1.Cl (stereo not drawn)
- GE (Rattus norvegicus [1]): 23%

SMILES: COc1cc(N)c(Cl)cc1C(=O)NCC1CN(Cc2ccccc2)CCO1 (stereo not drawn) [listing 1 of 2 here]
- GE (Rattus norvegicus [14]): 52%
- GE (Rattus norvegicus [1]): 26%
- GE (Rattus norvegicus [15]): 35%
- GE (Rattus norvegicus [16]): 78%
- GE (Mus musculus [17]): 50%
- GE (Rattus norvegicus [18]): 49%
- GE (Mus musculus [19]): 49%
- GE (Mus musculus [20]): 68%
- GE (Mus musculus [21]): 46%
- GE (Rattus norvegicus [22]): 18%
- GE (Rattus norvegicus [23]): 70%

SMILES: CC(=O)Nc1cc(O)c(C(=O)NCC2CN(Cc3ccccc3)CCO2)cc1Cl (stereo not drawn)
- GE (Rattus norvegicus [1]): 11%

SMILES: CCN(CC)CCNC(=O)c1cc(Cl)c(N)cc1OC [METOCLOPRAMIDE]
- GE (Rattus norvegicus [3]): 23%
- GE (Rattus norvegicus [24]): 43%
- GE (Rattus norvegicus [4]): 21%
- inhibition [25]: 100%
- GE (Mus musculus [7]): 28%
- GE (Rattus norvegicus [8]): 26%
- GE (Mus musculus [9]): 20%
- GE (Rattus norvegicus [10]): 31%
- GE (Mus musculus [12]): -10%

SMILES: COc1cc(N)c(Cl)cc1C(=O)NC1CCN(CCCOc2ccc(F)cc2)CC1OC (stereo not drawn) [CISAPRIDE]
- GE (Rattus norvegicus [2]): 14%
- GE (Rattus norvegicus [4]): 47%
- GE (Mus musculus [5]): 24%
- GE (Mus musculus [7]): 38%
- GE (Rattus norvegicus [8]): 50%
- GE (Mus musculus [9]): 36%
- GE (Rattus norvegicus [10]): 43%
- GE (Mus musculus [12]): 29%

SMILES: O=C(NCC1CN(Cc2ccccc2)CCO1)c1c(F)c(F)c(F)c(F)c1F.O=C(O)C(=O)O (stereo not drawn)
- GE (Rattus norvegicus [1]): 9%

SMILES: CCN(CC)c1cc(OC)c(C(=O)NCC2CN(Cc3ccccc3)CCO2)cc1Cl.O=C(O)C(=O)O (stereo not drawn)
- GE (Rattus norvegicus [1]): 21%

SMILES: COc1ccc(S(N)(=O)=O)cc1C(=O)NCC1CN(Cc2ccccc2)CCO1 (stereo not drawn)
- GE (Rattus norvegicus [1]): 24%

SMILES: Nc1ccc(C(=O)NCC2CN(Cc3ccccc3)CCO2)cc1Cl.O=C(O)C(=O)O (stereo not drawn)
- GE (Rattus norvegicus [1]): 30%

SMILES: COc1ccccc1C(=O)NCC1CN(Cc2ccccc2)CCO1.O=C(O)/C=C/C(=O)O (stereo not drawn)
- GE (Rattus norvegicus [1]): 17%

SMILES: COc1cc(N)c([N+](=O)[O-])cc1C(=O)NCC1CN(Cc2ccccc2)CCO1.O (stereo not drawn)
- GE (Rattus norvegicus [1]): 14%

SMILES: CCOc1ccc(S(N)(=O)=O)cc1C(=O)NCC1CN(Cc2ccccc2)CCO1 (stereo not drawn)
- GE (Rattus norvegicus [1]): 19%

SMILES: COc1cc(N)c(Br)cc1C(=O)NCC1CN(Cc2ccccc2)CCO1 (stereo not drawn)
- GE (Rattus norvegicus [1]): 10%

SMILES: COc1c(Cl)cc(Cl)c(OC)c1C(=O)NCC1CN(Cc2ccccc2)CCO1 (stereo not drawn)
- GE (Rattus norvegicus [1]): 4%

SMILES: CCSc1ccc(S(N)(=O)=O)cc1C(=O)NCC1CN(Cc2ccccc2)CCO1 (stereo not drawn)
- GE (Rattus norvegicus [1]): 27%

SMILES: COc1cc(N)c(Cl)cc1C(=O)NCC1CN(Cc2ccccc2)CCO1 (stereo not drawn) [listing 2 of 2 here]
- inhibition [26]: 4%

SMILES: CN(C)c1c(Cl)cc(C(=O)NCC2CN(Cc3ccccc3)CCO2)c(O)c1Cl.O=C(O)C(=O)O (stereo not drawn)
- GE (Rattus norvegicus [1]): 14%

SMILES: COc1cc(C(=O)NCC2CN(Cc3ccccc3)CCO2)cc(OC)c1OC.O=C(O)C(=O)O (stereo not drawn)
- GE (Rattus norvegicus [1]): 11%

SMILES: CCOc1cc(N(C)C)c(Cl)cc1C(=O)NCC1CN(Cc2ccccc2)CCO1.O=C(O)C(=O)O (stereo not drawn)
- GE (Rattus norvegicus [1]): 51%

SMILES: CCOc1cc(N)c(Cl)cc1C(=O)NCCCC1CN(Cc2ccccc2)CCO1 (stereo not drawn)
- GE (Rattus norvegicus [1]): 18%

Source: ChEMBL document CHEMBL1124766, “Novel benzamides as selective and potent gastric prokinetic agents. 1. Synthesis and structure-activity relationships of N-[(2-morpholinyl)alkyl]benzamides” (1990)
